Measurements of several laboratories.
Lines come from different studies, so protocols differ.
Target: Serine/threonine-protein kinase 38 (STK38, Homo sapiens, UniProt Q15208)

| Structure (SMILES) | assay | system | conditions | endpoint | result |
| --- | --- | --- | --- | --- | --- |
| CCN1CCC2(CC1)NC(=O)c1c(c3ccc(Cl)c(Cl)c3n1C)C2C#N (racemic) | thermal stability, DSF |  | 10 µM | ΔTm | 0.1 °C |
| CCC(=N\O)/C(C)=C/c1ccc(F)cc1 | cell-free assay, competition with immobilised ligand |  | 1 µM | remaining binding | 94% |
| N#CC1c2c([nH]c3c(Cl)c(Cl)ccc23)C(=O)NC12CCCCC2 (racemic) | thermal stability, DSF |  | 10 µM | ΔTm | 0.6 °C |
| CN([C@@H]1CCc2c(CC(=O)O)c3cc(S(C)(=O)=O)ccc3n2C1)S(=O)(=O)c1ccc(F)cc1 | cell-free assay, competition with immobilised ligand |  | 1 µM | remaining binding | 85% |
| Cc1sc(C(=O)NC2COC2)cc1-n1cc(NC(=O)Nc2c(F)cccc2Cl)cn1 | enzyme activity, inhibitor |  | 10 µM | remaining activity | 91.5% |
| Cc1c(NC(=O)c2cc(C(N)=O)nc3cc(F)ccc23)c(C(F)(F)F)nn1Cc1ccc(C#N)cc1 | cell-free assay, competition with immobilised ligand |  | 1 µM | remaining binding | 94% |
| O=C(Nc1cnn(-c2csc(C(=O)NC3COC3)c2)c1)Nc1ccccc1Cl | enzyme activity, inhibitor |  | 5 µM | remaining activity | 99.2% |
| O=C1Nc2ccc(Cl)cc2C1=Cc1cc(Cl)c(O)c(Cl)c1 | cell-free assay |  | 0.5 µM | remaining signal | 85.4% |
| CCN1CCN(Cc2ccc(NC(=O)c3ccc(C)c(Oc4ccnc5[nH]ccc45)c3)cc2C(F)(F)F)CC1 | target engagement in cells, inhibitor, chemoproteomics | A-375 | 50 nM | inhibition | -11.4% |
| CN1CCC2(CC1)NC(=O)c1c(c3ccc(Cl)c(Cl)c3n1C)C2C#N (racemic) | thermal stability, DSF |  | 10 µM | ΔTm | 0 °C |
| Cc1nc(Cc2cccc(C(F)(F)F)c2)sc1-c1ccc(C(N)=O)nc1 | cell-free assay, competition with immobilised ligand |  | 1 µM | remaining binding | 81% |
| COc1cc2c(N3CCN(C(=O)Nc4ccc(OC(C)C)cc4)CC3)ncnc2cc1OCCCN1CCCCC1 | cell-free assay |  | 0.5 µM | remaining signal | 99.1% |
| Cn1c2c(c3ccc(Cl)c(Cl)c31)C(C#N)C1(CCOCC1)NC2=O (stereo not drawn) | thermal stability, DSF |  | 10 µM | ΔTm | 0 °C |
| c1ccc(N2CCN(Cc3nc4ccccc4[nH]3)CC2)nc1 | binding, competition with immobilised ligand |  | 1 µM | remaining binding | 89% |
| CCN1CCN(Cc2ccc(NC(=O)c3ccc(C)c(/C=C/c4cnc5[nH]ccc5c4OC)c3)cc2C(F)(F)F)CC1 | target engagement in cells, inhibitor, chemoproteomics | A-375 | 0.5 µM | inhibition | -0.843% |
| O=S(=O)(NC1CCC(c2cc(F)ccc2F)(S(=O)(=O)c2ccc(Cl)cc2)CC1)C(F)(F)F (stereo not drawn) | cell-free assay, competition with immobilised ligand |  | 1 µM | remaining binding | 100% |
| Cn1c2c(c3ccc(Cl)c(Cl)c31)C(C#N)C(C)(C)NC2=O (stereo not drawn) | thermal stability, DSF |  | 10 µM | ΔTm | 0.1 °C |
| c1nc2c(Nc3ccc4c(c3)OCCO4)nc(Nc3ccc4c(c3)OCCO4)nc2[nH]1 | enzyme activity, inhibitor |  | 10 µM | activity vs control | 73% |
